Experimental data from ChEMBL document CHEMBL1138590, “Discovery of novel dihydro-9,10-ethano-anthracene carboxamides as glucocorticoid receptor modulators” (Bioorg Med Chem Lett, 2009).

What was measured:
Glucocorticoid receptor [1] = target: T1, Glucocorticoid receptor (Homo sapiens, UniProt P04150); experiment: Agonist activity at GR ligand binding domain expressed in human NP1 cells assessed as glucocorticoid response element transactivation by GAL4 luciferase reporter gene assay; assay type: cell-based
T1 sequence (P04150 whole entry): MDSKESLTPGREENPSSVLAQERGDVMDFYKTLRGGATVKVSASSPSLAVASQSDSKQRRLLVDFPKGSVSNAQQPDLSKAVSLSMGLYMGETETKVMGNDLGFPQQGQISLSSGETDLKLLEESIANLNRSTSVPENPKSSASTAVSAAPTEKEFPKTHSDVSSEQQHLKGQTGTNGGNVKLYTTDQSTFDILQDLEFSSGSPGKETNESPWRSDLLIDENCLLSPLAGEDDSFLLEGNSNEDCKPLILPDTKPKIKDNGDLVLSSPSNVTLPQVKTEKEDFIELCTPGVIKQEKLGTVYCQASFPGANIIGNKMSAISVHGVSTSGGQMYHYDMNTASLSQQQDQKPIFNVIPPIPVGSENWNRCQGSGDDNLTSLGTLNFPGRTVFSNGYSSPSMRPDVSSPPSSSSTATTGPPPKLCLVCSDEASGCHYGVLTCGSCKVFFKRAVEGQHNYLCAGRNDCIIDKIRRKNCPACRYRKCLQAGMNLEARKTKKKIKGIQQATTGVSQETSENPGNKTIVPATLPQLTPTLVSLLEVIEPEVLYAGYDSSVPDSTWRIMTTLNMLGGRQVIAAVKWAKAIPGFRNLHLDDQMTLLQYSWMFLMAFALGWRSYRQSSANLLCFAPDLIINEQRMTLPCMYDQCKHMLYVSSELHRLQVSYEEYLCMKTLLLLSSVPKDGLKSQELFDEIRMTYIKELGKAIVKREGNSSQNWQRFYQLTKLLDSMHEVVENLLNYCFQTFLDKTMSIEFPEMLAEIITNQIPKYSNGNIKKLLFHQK

Androgen receptor = target: T2, Androgen receptor (Homo sapiens, UniProt P10275); experiment: Displacement of fluorescently labeled ligand from androgen receptor by fluorescence polarization assay
T2 sequence (P10275 whole entry): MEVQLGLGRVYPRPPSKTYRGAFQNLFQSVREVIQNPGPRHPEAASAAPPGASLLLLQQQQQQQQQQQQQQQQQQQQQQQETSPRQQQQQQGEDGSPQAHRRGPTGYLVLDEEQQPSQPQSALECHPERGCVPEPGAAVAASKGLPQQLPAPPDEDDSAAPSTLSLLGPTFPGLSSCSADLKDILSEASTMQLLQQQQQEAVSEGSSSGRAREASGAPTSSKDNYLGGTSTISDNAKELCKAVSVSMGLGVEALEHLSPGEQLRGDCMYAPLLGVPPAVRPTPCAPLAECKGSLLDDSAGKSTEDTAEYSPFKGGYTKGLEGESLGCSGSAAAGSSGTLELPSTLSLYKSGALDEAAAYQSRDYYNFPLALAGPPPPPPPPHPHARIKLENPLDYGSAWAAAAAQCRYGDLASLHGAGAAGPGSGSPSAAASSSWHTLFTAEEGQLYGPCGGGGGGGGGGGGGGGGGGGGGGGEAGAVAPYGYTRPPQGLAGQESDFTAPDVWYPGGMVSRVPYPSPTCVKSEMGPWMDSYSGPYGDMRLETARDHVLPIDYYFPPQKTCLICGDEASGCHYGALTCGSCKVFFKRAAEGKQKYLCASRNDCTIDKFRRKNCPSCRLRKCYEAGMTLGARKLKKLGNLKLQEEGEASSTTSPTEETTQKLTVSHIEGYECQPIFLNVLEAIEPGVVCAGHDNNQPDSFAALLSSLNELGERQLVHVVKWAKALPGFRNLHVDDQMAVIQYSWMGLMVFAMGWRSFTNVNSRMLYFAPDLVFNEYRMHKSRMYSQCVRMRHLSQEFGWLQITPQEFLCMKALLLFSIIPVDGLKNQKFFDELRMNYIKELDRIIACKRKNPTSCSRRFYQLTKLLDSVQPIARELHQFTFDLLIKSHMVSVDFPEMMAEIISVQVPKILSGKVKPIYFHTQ

Glucocorticoid receptor [2] = target: T1, Glucocorticoid receptor; experiment: Transrepression activity at GR in PMA-stimulated human A549 cells assessed as inhibition of AP1 response element-induced luciferase reporter gene activity; assay type: cell-based
Glucocorticoid receptor [3] = target: T1, Glucocorticoid receptor; experiment: Transrepression activity at GR in IL-1-beta-stimulated human A549 cells assessed as inhibition of NF-kappaB-dependent E-selectin transcription by luciferase reporter gene assay; assay type: cell-based
Glucocorticoid receptor [4] = target: T1, Glucocorticoid receptor; experiment: Displacement of FITC-dexamethasone from human recombinant glucocorticoid receptor alpha by fluorescence polarization assay
Estrogen receptor = target: T3, Estrogen receptor (Homo sapiens, UniProt P03372); experiment: Displacement of […] from estrogen receptor alpha by fluorescence polarization assay
T3 sequence (P03372 whole entry): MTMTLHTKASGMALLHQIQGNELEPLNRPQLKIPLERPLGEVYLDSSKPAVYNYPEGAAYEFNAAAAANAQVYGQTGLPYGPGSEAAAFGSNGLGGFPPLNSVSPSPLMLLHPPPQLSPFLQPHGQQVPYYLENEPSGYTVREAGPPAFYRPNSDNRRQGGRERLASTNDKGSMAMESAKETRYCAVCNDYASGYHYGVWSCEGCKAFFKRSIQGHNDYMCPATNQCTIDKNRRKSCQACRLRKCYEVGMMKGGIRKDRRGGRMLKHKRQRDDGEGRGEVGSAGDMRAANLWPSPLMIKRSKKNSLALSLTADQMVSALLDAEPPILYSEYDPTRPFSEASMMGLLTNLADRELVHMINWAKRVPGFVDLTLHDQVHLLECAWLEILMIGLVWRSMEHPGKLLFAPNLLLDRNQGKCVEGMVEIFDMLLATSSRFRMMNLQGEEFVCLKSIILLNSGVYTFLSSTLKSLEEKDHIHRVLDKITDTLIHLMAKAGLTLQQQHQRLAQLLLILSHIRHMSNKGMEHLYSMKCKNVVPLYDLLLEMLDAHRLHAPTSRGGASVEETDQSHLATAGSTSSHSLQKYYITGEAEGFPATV
Procedure, shortened: (§1)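 Fluorescence polarization competition binding: the test compound competes with a fluorescently labelled ligand for binding to the full-length receptor or its ligand-binding domain. IC50 is fitted from the polarization signal with a four-parameter logistic equation. Ki is derived by Cheng–Prusoff, Ki = IC50/(1 + ligand concentration/Kd). Values are means of duplicate experiments.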

Progesterone receptor = target: T4, Progesterone receptor (Homo sapiens, UniProt P06401); experiment: Displacement of […] from progesterone receptor by fluorescence polarization assay; procedure, shortened: as §1
T4 sequence (P06401 whole entry): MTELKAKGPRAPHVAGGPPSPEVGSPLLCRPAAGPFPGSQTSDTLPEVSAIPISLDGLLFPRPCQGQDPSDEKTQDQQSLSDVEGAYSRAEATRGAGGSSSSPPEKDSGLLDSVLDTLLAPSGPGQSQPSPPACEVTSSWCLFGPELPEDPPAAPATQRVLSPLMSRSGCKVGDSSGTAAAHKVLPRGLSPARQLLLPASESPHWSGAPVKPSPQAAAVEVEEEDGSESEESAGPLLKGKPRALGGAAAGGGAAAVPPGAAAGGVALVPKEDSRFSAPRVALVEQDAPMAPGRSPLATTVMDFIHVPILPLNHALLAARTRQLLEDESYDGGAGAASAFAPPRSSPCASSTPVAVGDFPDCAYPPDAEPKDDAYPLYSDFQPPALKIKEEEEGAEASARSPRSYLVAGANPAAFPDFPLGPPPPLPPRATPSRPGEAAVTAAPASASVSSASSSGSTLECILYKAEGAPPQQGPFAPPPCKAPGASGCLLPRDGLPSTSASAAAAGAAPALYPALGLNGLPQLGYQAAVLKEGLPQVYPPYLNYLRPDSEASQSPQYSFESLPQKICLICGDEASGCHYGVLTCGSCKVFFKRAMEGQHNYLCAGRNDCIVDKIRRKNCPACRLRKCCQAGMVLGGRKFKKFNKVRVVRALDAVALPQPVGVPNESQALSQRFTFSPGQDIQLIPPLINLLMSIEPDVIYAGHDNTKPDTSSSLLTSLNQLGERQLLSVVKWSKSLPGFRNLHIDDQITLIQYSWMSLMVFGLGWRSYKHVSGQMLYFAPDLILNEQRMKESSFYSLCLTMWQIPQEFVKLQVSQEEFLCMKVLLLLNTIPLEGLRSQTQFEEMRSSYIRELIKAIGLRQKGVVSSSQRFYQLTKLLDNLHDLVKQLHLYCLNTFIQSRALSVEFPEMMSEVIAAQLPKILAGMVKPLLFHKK

[5] = Selectivity for human recombinant glucocorticoid receptor alpha over androgen receptor
[6] = Selectivity for human recombinant glucocorticoid receptor alpha over estrogen receptor alpha
[7] = target: T5, Mineralocorticoid receptor (Homo sapiens) (UniProt P08235); experiment: Antagonist activity at mineralocorticoid receptor in human A549 cells assessed as inhibition of 1.25 nM aldosterone-induced effect at 0.1 uM; assay type: functional, cell-based
T5 sequence (whole entry): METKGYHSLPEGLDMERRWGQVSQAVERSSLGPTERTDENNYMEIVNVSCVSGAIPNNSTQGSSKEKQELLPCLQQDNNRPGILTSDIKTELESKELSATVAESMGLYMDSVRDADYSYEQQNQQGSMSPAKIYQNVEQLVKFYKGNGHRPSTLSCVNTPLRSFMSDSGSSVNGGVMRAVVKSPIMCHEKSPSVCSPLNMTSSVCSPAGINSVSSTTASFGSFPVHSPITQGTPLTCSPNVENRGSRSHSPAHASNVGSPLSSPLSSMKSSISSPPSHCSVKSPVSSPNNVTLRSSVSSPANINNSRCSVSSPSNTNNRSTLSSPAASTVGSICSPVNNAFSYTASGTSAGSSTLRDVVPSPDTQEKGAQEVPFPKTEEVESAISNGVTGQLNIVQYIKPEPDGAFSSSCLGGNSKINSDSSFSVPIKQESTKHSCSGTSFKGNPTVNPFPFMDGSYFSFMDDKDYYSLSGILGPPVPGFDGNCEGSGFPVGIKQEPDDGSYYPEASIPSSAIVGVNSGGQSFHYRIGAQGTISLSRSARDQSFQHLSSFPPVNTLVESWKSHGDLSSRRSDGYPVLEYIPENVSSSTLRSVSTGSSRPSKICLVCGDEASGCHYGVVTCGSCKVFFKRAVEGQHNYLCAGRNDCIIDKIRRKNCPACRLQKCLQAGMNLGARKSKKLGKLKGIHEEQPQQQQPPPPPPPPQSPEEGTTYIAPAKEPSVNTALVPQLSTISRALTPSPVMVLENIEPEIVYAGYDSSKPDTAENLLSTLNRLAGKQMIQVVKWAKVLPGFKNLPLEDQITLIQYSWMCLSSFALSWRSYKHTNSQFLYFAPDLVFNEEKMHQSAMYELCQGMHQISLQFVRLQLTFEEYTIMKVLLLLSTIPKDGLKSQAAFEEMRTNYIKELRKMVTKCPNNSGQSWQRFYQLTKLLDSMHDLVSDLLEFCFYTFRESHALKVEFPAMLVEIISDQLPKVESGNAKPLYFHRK

[8] = Selectivity for human recombinant glucocorticoid receptor alpha over progesterone receptor

Row | SMILES | EC50 (Glucocorticoid receptor [1]) | Ki (Androgen receptor) | EC50 (Glucocorticoid receptor [2]) | EC50 (Glucocorticoid receptor [3]) | Ki (Glucocorticoid receptor [4]) | Ki (Estrogen receptor) | Ki (Progesterone receptor) | fold change (FC) [5] | fold change (FC) [6] | inhibition [7] | fold change (FC) [8]
1 | CC12CC(C)(C(=O)Nc3nncs3)C(c3ccccc31)c1ccccc12 (single isomer, unassigned; isomer A) | 111 nM | 9300 nM | 11.4 nM | 8.3 nM | 1.3 nM | > 5000 nM | 35 nM | – | – | – | –
2 | Cc1cnc(NC(=O)C2(C)CC3c4ccccc4C2c2ccccc23)s1 (single isomer, unassigned; isomer A) [listing 1 of 2 here] | – | > 10000 nM | 345 nM | – | 4.1 nM | > 5000 nM | > 10000 nM | – | – | – | –
3 | CC1(C(=O)Nc2nccs2)CC2c3ccccc3C1c1ccccc12 (configuration not stated) | > 10000 nM | – | 268 nM | 30.7 nM | 2.9 nM | – | – | > 1000 | > 1000 | – | –
4 | Cc1cnc(NC(=O)C2(C)CC3c4ccccc4C2c2ccccc23)s1 (single isomer, unassigned; isomer A) [listing 2 of 2 here] | – | – | – | – | – | – | – | – | – | 5% | > 2500
5 | CC12CC(C)(C(=O)Nc3nccs3)C(c3ccccc31)c1ccccc12 (stereo in doubt; 17a) | 117 nM | 2900 nM | 5.3 nM | 1.4 nM | 1 nM | > 5000 nM | 31 nM | – | – | – | –
